# Results from ChEMBL document CHEMBL4680103, “In Vitro and in Vivo Anti-Trypanosoma cruzi Activity of New Arylamine Mannich Base-Type Derivatives” (J Med Chem, 2016).
# Activity calls are given as the source filed them. No cut-off for these calls is given here.
# Tests used:
# [1] = Inhibition of Trypanosoma cruzi Arequipa Fe-SOD by NBT dye based spectrophotometry
# Summary of the method: (§1)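 Fe-SOD source: Arequipa epimastigote homogenate (STE buffer pH 7.8, sonication, centrifugation, supernatant; protein by Bradford); CuZn-SOD was commercial human erythrocyte enzyme. Activity was measured as NBT reduction by superoxide in 50 mM potassium phosphate pH 7.8, with compounds at 5 concentrations (1–100 µM). A560 was read before and after 10 min under lamp light with stirring. Three rate determinations; Newman–Keuls test.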
# [2] = test system: Trypanosoma cruzi; assay: Antitrypanosomal activity against Trypanosoma cruzi Arequipa trypomastigotes infected in BALB/c mouse assessed as parasitemia re-activation level measured during chronic phase ( day 90 post infection) at 100 mg/kg, po dosed on alternating days (7 to 15 days post infection) relative to acute phase infection (reference value: […]%); format: functional
# [3] = test system: Trypanosoma cruzi; assay: (§2) Antitrypanosomal activity against Trypanosoma cruzi Arequipa trypomastigotes infected in BALB/c mouse assessed as reduction in parasitemia level in adipose tissue measured during acute phase (days 0 to 40 post infection) at 100 mg/kg, po dosed on alternating days (7 to 15 days post infection) by PCR analysis; format: functional, organism-based
# [4] = test system: Trypanosoma cruzi; assay: as §2, with “esophagus” for “adipose tissue”; format: functional, organism-based
# [5] = molecular target: Superoxide dismutase [Cu-Zn] (Homo sapiens, UniProt P00441); assay: Inhibition of human erythrocyte CuZn-SOD at 100 uM by NBT dye based spectrophotometry; summary of the method: as §1
# [6] = Genotoxicity in Salmonella typhimurium TA102 at 0.03 to 2.25 ug/plate incubated for 48 hrs in absence of liver S9 fraction by Ames test; format: toxicity; conditions: salmonella enterica subsp. enterica serovar typhimurium, s9, 48 h
# Summary of the method: (§3)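 Preincubation Ames assay. […] Top agar with trace histidine/biotin (0.05 mM each) was added and poured onto glucose minimal agar. Plates were incubated 48 h at 37 °C and His+ revertants counted. DMSO was the negative control, with strain-appropriate positive controls. Technical triplicates.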
# [7] = test system: Trypanosoma cruzi; assay: Antitrypanosomal activity against Trypanosoma cruzi SN3 amastigote forms infected in African green monkey Vero cells incubated for 72 hrs by Giemsa staining based micrscopy; format: functional, organism-based
# Summary of the method: (§4)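 Vero cells (RPMI, 10% inactivated FBS, 37 °C, 5% CO2) were seeded at 1×10^4/well on coverslips and cultured 2 days. They were infected 24 h with metacyclic forms at 10:1. After washing off free parasites, drugs were added at 0.1–100 µM for 72 h. Slides were methanol-fixed and Giemsa-stained; amastigotes were counted in 200 host cells versus untreated. IC50 was calculated.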
# [8] = test system: Trypanosoma cruzi; assay: as §2, with “bone marrow” for “adipose tissue”; format: functional, organism-based
# [9] = test system: Trypanosoma cruzi; assay: (§5) Antitrypanosomal activity against Trypanosoma cruzi Arequipa trypomastigotes infected in BALB/c mouse assessed as reduction in parasitemia level in brain measured during acute phase (days 0 to 40 post infection) at 100 mg/kg, po dosed on alternating days (7 to 15 days post infection) by PCR analysis; format: functional, organism-based
# [10] = Genotoxicity in Salmonella typhimurium TA102 at 0.03 to 2.25 ug/plate incubated for 48 hrs in presence of liver S9 fraction by Ames test; format: toxicity, subcellular; conditions: salmonella enterica subsp. enterica serovar typhimurium, s9, 48 h; summary of the method: as §3
# [11] = Genotoxicity in Salmonella typhimurium TA1537 at 0.03 to 2.25 ug/plate incubated for 48 hrs in presence of liver S9 fraction by Ames test; format: toxicity, subcellular; conditions: salmonella enterica subsp. enterica serovar typhimurium, s9, 48 h; summary of the method: as §3
# [12] = test system: Trypanosoma cruzi; assay: Antitrypanosomal activity against Trypanosoma cruzi Arequipa amastigote forms infected in African green monkey Vero cells incubated for 72 hrs by Giemsa staining based micrscopy; format: functional, organism-based; summary of the method: as §4
# [13] = Genotoxicity in Salmonella typhimurium TA98 at 0.03 to 2.25 ug/plate incubated for 48 hrs in absence of liver S9 fraction by Ames test; format: toxicity; conditions: salmonella enterica subsp. enterica serovar typhimurium, s9, 48 h; summary of the method: as §3
# [14] = Genotoxicity in Salmonella typhimurium TA98 at 0.03 to 2.25 ug/plate incubated for 48 hrs in presence of liver S9 fraction by Ames test; format: toxicity, subcellular; conditions: salmonella enterica subsp. enterica serovar typhimurium, s9, 48 h; summary of the method: as §3
# [15] = Genotoxicity in Salmonella typhimurium TA100 at 0.03 to 2.25 ug/plate incubated for 48 hrs in absence of liver S9 fraction by Ames test; format: toxicity; conditions: salmonella enterica subsp. enterica serovar typhimurium, s9, 48 h; summary of the method: as §3
# [16] = test system: Trypanosoma cruzi; assay: as §5, with “muscle” for “brain”; format: functional, organism-based
# [17] = test system: Trypanosoma cruzi; assay: Antitrypanosomal activity against Trypanosoma cruzi Arequipa trypomastigotes infected in BALB/c mouse assessed as reduction in parasitemia level in lung measured during acute phase (days 0 to 40 post infection) at 100 mg/kg, po dosed on alternating days (7 to 15 days post infection) by PCR analysis; format: functional, organism-based
# [18] = test system: Trypanosoma cruzi; assay: Antitrypanosomal activity against Trypanosoma cruzi infected in African green monkey Vero cells assessed as reduction in infection rate measured up to 10 days by Giemsa staining based hemocytometry; format: functional; conditions: time day <=10
# Summary of the method: (§6)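 Vero cells infected with metacyclic forms (10:1) were exposed to one concentration per compound immediately after infection for 12 h at 37 °C, 5% CO2. After washing, cultures were kept 10 days with fresh medium every 48 h. Every 48 h, % infected cells and amastigotes per infected cell (200 Giemsa-stained cells) and medium trypomastigotes (Neubauer) were scored. Means of three experiments.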
# [19] = test system: Trypanosoma cruzi; assay: Antitrypanosomal activity against Trypanosoma cruzi infected in African green monkey Vero cells assessed as reduction in number of amastigotes per infected cell measured up to 10 days by Giemsa staining based hemocytometry; format: functional; conditions: time day <=10; summary of the method: as §6
# [20] = Genotoxicity in Salmonella typhimurium TA1535 at 0.03 to 2.25 ug/plate incubated for 48 hrs in absence of liver S9 fraction by Ames test; format: toxicity; conditions: salmonella enterica subsp. enterica serovar typhimurium, s9, 48 h; summary of the method: as §3
# [21] = test system: Trypanosoma cruzi; assay: Antitrypanosomal activity against Trypanosoma cruzi Arequipa trypomastigotes infected in BALB/c mouse assessed as reduction in splenomegaly by measuring weight percent of spleens […] at 50 mg/kg, po dosed on alternating days (7 to 15 days post infection) by PCR analysis (reference value: 1.603%); format: functional; parameters: scale not given: the % may be the effect or the level left
# [22] = test system: Trypanosoma cruzi; assay: Antitrypanosomal activity against Trypanosoma cruzi SN3 trypomastigote froms infected in mouse blood incubated for 24 hrs by Neubauer chamber based assay; format: functional, organism-based
# Summary of the method: (§7)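 Mouse blood taken at peak parasitemia (day 7) was diluted with uninfected blood to 4×10^6 trypomastigotes/mL, then 1:2 in RPMI 1640. Drugs from DMSO stocks were added at 1, 10, 25, 50 and 100 µM and incubated 24 h at 4–8 °C. Parasites were counted in a Neubauer chamber in triplicate. IC50 was calculated versus control.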
# [23] = test system: Trypanosoma cruzi; assay: Antitrypanosomal activity against Trypanosoma cruzi SN3 epimastigote forms incubated for 72 hrs by hemocytometry; format: functional, organism-based; conditions: SN3, 72 h
# Summary of the method: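 Epimastigotes grown in MTL medium with 10% inactivated FBS at 28 °C. Compounds were dissolved in DMSO (0.01% v/v) and added at 0.1–100 µM for 72 h. Parasites were counted in a Neubauer chamber. IC50 (50% growth inhibition) was derived by linear regression of Kc values. Values are averages of four determinations.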
# [24] = test system: Trypanosoma cruzi; assay: Antitrypanosomal activity against Trypanosoma cruzi Arequipa trypomastigote froms infected in mouse blood incubated for 24 hrs by Neubauer chamber based assay; format: functional, organism-based; summary of the method: as §7
# Superoxide dismutase [Cu-Zn], sequence (P00441 whole entry): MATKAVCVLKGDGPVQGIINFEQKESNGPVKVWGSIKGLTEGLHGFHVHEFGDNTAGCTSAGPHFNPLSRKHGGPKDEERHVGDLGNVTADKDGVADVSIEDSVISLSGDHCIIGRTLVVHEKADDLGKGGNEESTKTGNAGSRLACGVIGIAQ
inhibition [5],IC50 [7],IC50 [12],SMILES,IC50 [1],Activity [2],Activity [3],Activity [4],Activity [6],Activity [8],Activity [9],Activity [10],Activity [11],Activity [13],Activity [14],Activity [15],Activity [16],Activity [17],inhibition (INH) [18],inhibition (INH) [19],Activity [20],further results
inactive,7.9 µM,12.7 µM,O=C(CCN1CCN(c2ccc(F)cc2)CC1)c1csc2ccc(F)cc12,16.8 µM,0%,Active,Active,Non-Toxic,Active,Active,Non-Toxic,Non-Toxic,Non-Toxic,Non-Toxic,Non-Toxic,Active,Active,54%,49%,Non-Toxic,Activity [21]: 1.061%; IC50 [22]: 5.1 µM; IC50 [23]: 12.3 µM; IC50 [24]: 0.3 µM
inactive,8.7 µM,27.9 µM,O=C(CCN1CCN(c2ccc(C(F)(F)F)cc2)CC1)c1csc2ccc(F)cc12,102 µM,0%,Active,Active,Non-Toxic,Active,Active,Non-Toxic,Non-Toxic,Non-Toxic,Non-Toxic,Non-Toxic,Active,Active,47%,64%,Non-Toxic,Activity [21]: 1.621%; IC50 [22]: 6.6 µM; IC50 [23]: 10.1 µM; IC50 [24]: 13.9 µM
